Assays:
RCAS-PDGF glioblastoma = test: Ex vivo NIRF imaging of sliced brains; assay type: in vivo, mouse; settings: RCAS-PDGF model, brain slices 48 hours after probe injection, mean±SEM
In short: (§1)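 Test probe (1 nmol) injected via tail vein; controls were 1 nmol nonspecific RAD-peptide dye conjugate and a blocking mix (1 nmol probe plus 20 nmol unlabeled cRGD). Mice were killed at 48 h; whole brains were sliced coronally and imaged on Odyssey (800 nm channel, sensitivity 5, 21 μm resolution). Signal was background-subtracted and area-weighted, tumor vs corresponding normal brain; tumor confirmed by H&E.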

U-87 MG glioblastoma = test: Ex vivo NIRF imaging of sliced brains; assay type: in vivo, mouse; settings: U-87 MG model, brain slices 48 hours after probe injection, mean±SEM
In short: as §1

TS543 glioblastoma = test: Ex vivo NIRF imaging of sliced brains; assay type: in vivo, mouse; settings: TS543 model, brain slices 48 hours after probe injection, mean±SEM
In short: as §1

[1] = preclinical model; cited from earlier work

IRDye 800CW-conjugated cyclic Arg-Ala-Asp-D-Phe-Lys (head to tail) [IRDye 800CW-RAD, IRDye 800CW-conjugated cyclic Arg-Ala-Asp-D-Phe-Lys peptide]
T/N ratio ex vivo (area-normalized fluorescence-800, tumor vs normal brain) (RCAS-PDGF glioblastoma): 11.6±1.1
T/N ratio ex vivo (area-normalized fluorescence-800, tumor vs normal brain) (U-87 MG glioblastoma): 10.5±1.0
T/N ratio ex vivo (area-normalized fluorescence-800, tumor vs normal brain) (TS543 glioblastoma): 11.6±1.0

CC1(C)C(=CC=C2CCCC(C=CC3=[N+](CCCCCC(=O)[O-])c4ccc(S(=O)(=O)[O-])cc4C3(C)C)=C2Oc2ccc(S(=O)(=O)[O-])cc2)N(CCCCS(=O)(=O)[O-])c2ccc(S(=O)(=O)[O-])cc21.[Na+].[Na+].[Na+].[Na+] [IRDye 800CW]
Toxicity [1]: good results
